# Reference: article PMC3375358 (Journal of Medicinal Chemistry, 2012)
# Legend:
# [1] = tested on: CREB-mediated gene transcription; experiment: CREB reporter assay in HEK 293T cells; assay type: cell-based
# Outline: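 Inhibition of CREB-dependent reporter transcription by test compounds was measured in HEK 293T cells, with a top concentration of 50 μM. IC50 values are given as mean ± SD from at least two independent experiments. Where IC50 was not reached at the highest concentration, the value is recorded as >50.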
# KIX-KID interaction = KIX-KID interaction (Homo sapiens, UniProt Q92793); experiment: in vitro renilla luciferase complementation assay for KIX-KID interaction; assay type: biochemical
# Chain of KIX-KID interaction (Q92793 587-666 limits assumed): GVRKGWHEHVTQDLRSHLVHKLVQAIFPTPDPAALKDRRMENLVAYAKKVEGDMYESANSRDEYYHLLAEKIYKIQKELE
# Outline: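 KIX-KID binding was measured in vitro by renilla luciferase complementation, with test compounds up to 50 μM. IC50 values are given as mean ± SD from at least two independent experiments. The value is listed as >50 if IC50 was not reached at the top concentration.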
SMILES,activity in cell-based CREB reporter assay (in words) [1],activity in inhibiting KIX-KID interaction (in words) (KIX-KID interaction)
"O=c1[nH]c2cc3ccccc3cc2c(=O)n1-c1ccc(Cl)cc1 [Compound 3, 3-(4-Chlorophenyl)-benzo[g]quinazoline-2,4-(1H,3H)-dione]",low or no inhibitory activity,neither of these compounds showed any activity
"O=c1oc2cc3ccccc3cc2c(=O)n1-c1ccc(Cl)cc1 [Compound 2, 3-(4-Chlorophenyl)-2H-naphtho[2,3-e][1,3]oxazine-2,4-(3H)-dione]",low or no inhibitory activity,neither of these compounds showed any activity
"Cn1nc(Nc2ccc(Cl)cc2)c2cc3ccccc3cc21 [Compound 6, N-(4-Chlorophenyl)-1-methyl-1H-benzo[f]indazol-3-amine]",inactive,
"Clc1ccc(Nc2noc3cc4ccccc4cc23)cc1 [Compound 4, N-(4-Chlorophenyl)-naphtho[2,3-d]isoxazol-3-amine]",very weak activity,inactive
